Measurements as given in article PMC12215028 (Scientific Reports, 2025).

What was measured:
[1] = system: A549, H460, H1299, and HCC827 cell lines; assay: MTT assay, statements over all four lines; assay type: cell-based, human; settings: 48 h
Method in brief: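 H460, H1299 and HCC827 cells were kept in RPMI1640 with 10% FBS at 37 °C and 5% CO₂. A549 cells were plated at 2,500 per well. Cells were exposed to 0–50 µM test compound (final; 3.125–50 µM twofold steps) or DMSO control for 24, 48 and 72 h. MTT was then added for 2 h at 37 °C, formazan was dissolved in DMSO, and OD was read at 570 nm. Data are mean ± standard deviation; IC50 was calculated from viability.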

p-EGFR(Y1068) = assay: Western blot, NSCLC cell lines; assay type: cell-based, human; settings: A549 and H460 cells; 50 µM
Method in brief: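 Cells were plated at 150,000 per well and treated with test compound or DMSO for 24 h. They were lysed in RIPA buffer with PMSF, DTT, NaF, Na₃VO₄ and protease inhibitors for 30 min on ice, then spun at 13,000 rpm for 30 min at 4 °C. Protein was quantified by Bradford assay and resolved by SDS-PAGE. Blots were probed with secondary antibodies at 1:5000 for 1 h at RT, detected by chemiluminescence and quantified by densitometry.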

A549 cells = assay: Subcutaneous xenograft mouse model; assay type: in vivo, BALB/c-nude male mice; settings: 30 mg/kg
Method in brief: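 Male BALB/c nude mice aged 6–7 weeks, under isoflurane, received 5 × 10⁶ A549 cells in 50 µL PBS plus 50 µL Matrigel subcutaneously in the flank. Groups of six received vehicle, test compound or reference compound by oral gavage three times weekly for 27 days. Vehicle was Tween 80:PEG400:ethanol:5% glucose 1:6:3:20, at 100 µL per 25 g mouse. Tumors were caliper-measured three times weekly; endpoint was about 1,500 mm³ or distress.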

[2] = system: A549 xenograft tumor tissue; assay: H&E staining of xenograft tumor tissue; assay type: in vivo, BALB/c-nude male mice; settings: 30 mg/kg; compared to the vehicle group
Method in brief: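 A549 cells (5 × 10⁶ in PBS plus Matrigel) were implanted subcutaneously into the flank of male nude mice aged 6–7 weeks. Compound was given by oral gavage three times weekly. Paraffin tumor sections were deparaffinized in xylene and rehydrated through graded ethanol. They were stained with hematoxylin for 30 s, differentiated in acid alcohol (0.3% HCl in 70% ethanol) and stained with eosin for 2 min. Sections were then dehydrated, cleared and mounted, and staining was quantified by image analysis.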

p-EGFR = assay: Immunohistochemistry of xenograft tumor tissue; assay type: in vivo, BALB/c-nude male mice; settings: tumor tissues; compared to the vehicle group
Method in brief: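 Paraffin sections of subcutaneous A549 flank tumors from nude mice were deparaffinized and rehydrated, and peroxidase was blocked with H₂O₂. Antigen retrieval used 0.01 M citrate (pH 6.0) at boiling for 10 min. Sections were blocked in normal goat serum for 1 h at RT, then incubated with anti-p-EGFR (Y1068) at 1:100 overnight at 4 °C. Detection used a biotinylated secondary (1 h, RT), ABC reagent (30 min) and DAB, with hematoxylin counterstain.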

SMILES: CC(C)=CC(=O)O[C@H]1Cc2cc3ccc(=O)oc3cc2OC1(C)C [decursin]
- cytotoxicity [1]: significant cytotoxicity at 50 µM
- p-EGFR(Y1068) expression levels (p-EGFR(Y1068)): failed to inhibit EGFR phosphorylation
- tumor size at the experimental endpoint (A549 cells; oral gavage three times per week, 27 days, vs vehicle): no statistically significant reduction
- body weight changes (A549 cells; vs control, throughout the experimental period): no significant difference
- tumor cell density (H&E) [2]: did not show a significant difference
- p-EGFR-positive cells / expression (IHC) (p-EGFR): not significantly reduced
